Experimental data as given in ChEMBL document CHEMBL1255483, “Intra- and extracellular activities of dicloxacillin against Staphylococcus aureus in vivo and in vitro” (Antimicrob Agents Chemother, 2010).
Converted amounts (≈) assume the structure as drawn. The source made the active and inactive calls. No cut-off for these calls is given here.

Columns and labels:
Mus musculus [1] = species on record: Mus musculus; test: Protein binding in NMRI mouse at 270 mg/l by ultrafiltration; format: ADME, organism-based; conditions: in vivo
Method in brief: (§1)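 Plasma binding was measured by ultrafiltration. EDTA blood from healthy mice, or from NMRI mice infected intraperitoneally for 6 h with E19977, was spiked with DCX at 10–400 mg/liter, with PBS controls. Samples were held 1 h at 37°C, then centrifuged through 30-kDa filters at 3,000 × g for 8 min at 37°C. Total and filtrate drug were measured by S. lutea bioassay.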

Staphylococcus aureus [2] = test: Antimicrobial activity against Staphylococcus aureus E19977 infected in human THP1 cells assessed as log reduction in bacterial count at MIC after 24 hrs by time-kill assay; format: functional, THP-1
Method in brief: (§2)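 Intracellular model in THP-1 macrophages: opsonized S. aureus was added at 4 bacteria per macrophage for 45 min. Non-phagocytized bacteria were removed by washing and brief PBS incubation with gentamicin (50 mg/liter). Cells were then incubated up to 24 h with a wide range of extracellular dicloxacillin concentrations. Result is change in log₁₀ CFU per mg cell protein from time zero. n = 3.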

[3] = Ratio of fAUC (24 hrs) in NMRI mouse at 80 mg/kg administered every 3 hrs to MIC for Staphylococcus aureus E19977
Mus musculus [4] = species on record: Mus musculus; test: Protein binding in NMRI mouse infected with Staphylococcus aureus E19977 at 270 mg/l by ultrafiltration; format: ADME, organism-based; conditions: in vivo; method in brief: as §1
Staphylococcus aureus [5] = test: Antimicrobial activity against Staphylococcus aureus ATCC 25923 by broth microdilution method at pH 5.4
[6] = Ratio of fAUC (24 hrs) in NMRI mouse at 300 mg/kg administered every 12 hrs to MIC for Staphylococcus aureus E19977; format: functional
Method in brief: (§3)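 Modeled free AUC over 24 h divided by the MIC, not measured directly. Single subcutaneous DCX doses were given to NMRI mice, and plasma was assayed by S. lutea bioassay. Noncompartmental analysis used trapezoidal mean points plus a fitted monoexponential extrapolated to 24 h. Free fraction came from a square-root fit to plasma ultrafiltration binding (10–400 mg/liter spike, 1 h, 37°C). The MIC was measured by broth microdilution at pH 7.4.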

[7] = fT>MIC in Staphylococcus aureus E19977 infected NMRI mouse at 400 mg/kg administered every 12 hrs; format: functional
Method in brief: (§4)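 Calculated percentage of 24 h at steady state that free plasma DCX exceeds the strain MIC (microdilution, pH 7.4). Concentrations were simulated from single subcutaneous dose plasma curves in NMRI mice (S. lutea bioassay), adjusted with a square-root model of concentration-dependent free fraction from ultrafiltration. The regimen was dosed subcutaneously in mice infected intraperitoneally with 10^7.4 CFU, and peritoneal CFU were read after 24 h of therapy.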

Mus musculus [8] = species on record: Mus musculus; test: Protein binding in NMRI mouse infected with Staphylococcus aureus E19977 at 90 mg/l by ultrafiltration; format: ADME, organism-based; conditions: in vivo; method in brief: as §1
Staphylococcus aureus [9] = test: Bacteriostatic activity against Staphylococcus aureus E19977 after 24 hrs; format: functional
Method in brief: (§5)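 Extracellular broth time- and concentration-kill test. The inoculum was ~10⁶ CFU/ml, exposed to a wide range of DCX concentrations, with CFU counted after 5 and 24 h. The read-out was Δlog CFU/ml versus time zero (mean ± SD, n = 3). A sigmoidal fit with slope 1 gave Emax and EC50. Cstatic was read by graphical interpolation as the concentration giving no change from the inoculum.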

Staphylococcus aureus [10] = test: Bacteriostatic activity against Staphylococcus aureus E19977 infected in human THP-1 cells at 10 times MIC after 5 hrs; format: functional, organism-based
Method in brief: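 Human THP-1 macrophages were infected with opsonized S. aureus at 4 bacteria per macrophage for 45 min. Non-phagocytized bacteria were removed by washing and a brief incubation in PBS with gentamicin 50 mg/liter. Cells were then incubated up to 24 h with DCX over a wide range of extracellular concentrations. The read-out was Δlog CFU per mg cell protein versus time zero (n = 3), with sigmoidal fitting and Cstatic by interpolation.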

[11] = Ratio of fAUC (24 hrs) in NMRI mouse at 200 mg/kg administered every 4 hrs to MIC for Staphylococcus aureus E19977; format: functional
Method in brief: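 Computed from modelled dosing regimens, not measured directly. Single subcutaneous doses were given to NMRI mice, and plasma was assayed by S. lutea bioassay. AUC24 came from noncompartmental analysis, with terminal exponential extrapolation to 24 h. The free fraction came from a square-root fit to ultrafiltration protein-binding data, with saturable binding included. MIC was by broth microdilution.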

[12] = fT>MIC in Staphylococcus aureus E19977 infected NMRI mouse at 76 mg/kg administered every 2 hrs; format: functional; method in brief: as §4
[13] = Ratio of fCmax in NMRI mouse at 160 mg/kg administered every 3 hrs to MIC for Staphylococcus aureus E19977; format: functional
Method in brief: (§6)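 Free Cmax/MIC was modelled, not measured. Single-dose subcutaneous plasma curves from NMRI mice were projected to the multiple-dose regimens. Free fraction came from a square-root fit of unbound fraction versus total concentration. Binding was measured by ultrafiltration of mouse plasma spiked with 10–400 mg/liter and held 1 h at 37°C. MIC was for strain E19977.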

Mus musculus [14] = species on record: Mus musculus; test: Protein binding in NMRI mouse at 10 mg/l by ultrafiltration; format: ADME, organism-based; conditions: in vivo; method in brief: as §1
[15] = Cmax in NMRI mouse at 30 mg/kg, sc; format: ADME, organism-based; parameters: dose 30 mg/kg, route subcutaneous; conditions: in vivo
Method in brief: (§7)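 Single subcutaneous dicloxacillin doses were given to NMRI mice. EDTA plasma was assayed by microbiological bioassay with S. lutea ATCC 9391 (detection limit 1.5 mg/liter, linear to 100 mg/liter, CV ~5%). Cmax was obtained by noncompartmental analysis.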

Staphylococcus aureus [16] = test: Bactericidal activity against Staphylococcus aureus ATCC 25923 assessed as log reduction in bacterial count at 10 times MIC after 5 hrs by time-kill assay; format: functional
Method in brief: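 Broth time-kill: MSSA at 10⁶ CFU/ml exposed to a wide range of dicloxacillin concentrations. CFU counted after 5 and 24 h and expressed as change in log₁₀ CFU/ml from time zero. Multiples refer to the MIC by CLSI microdilution at pH 7.4. n = 3.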

[17] = Cmax in NMRI mouse at 60 mg/kg, sc; format: ADME, organism-based; parameters: dose 60 mg/kg, route subcutaneous; conditions: in vivo; method in brief: as §7
[18] = fT>MIC in Staphylococcus aureus E19977 infected NMRI mouse at 340 mg/kg administered every 24 hrs
[19] = Ratio of fCmax in NMRI mouse at 120 mg/kg administered every 24 hrs to MIC for Staphylococcus aureus E19977; format: functional; method in brief: as §6
[20] = Ratio of fAUC (24 hrs) in NMRI mouse at 400 mg/kg administered every 12 hrs to MIC for Staphylococcus aureus E19977; format: functional; method in brief: as §3
Staphylococcus aureus [21] = test: Bactericidal activity against Staphylococcus aureus ATCC 25923 infected in human THP1 cells assessed as log reduction in bacterial count at 10 times MIC after 24 hrs by time-kill assay; format: functional, THP-1; method in brief: as §2
[22] = fT>MIC in Staphylococcus aureus E19977 infected NMRI mouse at 200 mg/kg administered every 6 hrs; format: functional; method in brief: as §4
Staphylococcus aureus [23] = test: Antimicrobial activity against Staphylococcus aureus E19977 by broth microdilution method at pH 5.4
Staphylococcus aureus [24] = test: Bacteriostatic activity against Staphylococcus aureus ATCC 25923 at MIC between 5 to 24 hrs; format: functional, organism-based; method in brief: as §5

Activity (Mus musculus [1]): 84.9% | fAUC/MIC [3]: 168.69 h | Activity (Mus musculus [4]): 80.7% | MIC (Staphylococcus aureus [5]): 0.031 µg/mL (≈ 0.0659 µM) | fAUC/MIC [6]: 439.15 h | fT>MIC [7]: 35.97% | Activity (Mus musculus [8]): 85.6% | fAUC/MIC [11]: 616.07 h | fT>MIC [12]: 100% | Activity (Mus musculus [14]): 93.9% | Cmax [15]: 36 µg/mL | Cmax [17]: 90.1 µg/mL | fT>MIC [18]: 17.78% | fAUC/MIC [20]: 644.84 h | fT>MIC [22]: 57.5% | MIC (Staphylococcus aureus [23]): 0.125 µg/mL (≈ 0.266 µM)
SMILES: Cc1onc(-c2c(Cl)cccc2Cl)c1C(=O)N[C@@H]1C(=O)N2[C@@H]1SC(C)(C)[C@@H]2C(=O)O [DICLOXACILLIN]
FC (Staphylococcus aureus [2]): 1 | Activity (Staphylococcus aureus [9]): 0.43 mg/L | Activity (Staphylococcus aureus [10]): Active | Ratio [13]: 81.58 | FC (Staphylococcus aureus [16]): <1 | Ratio [19]: 61.6 | FC (Staphylococcus aureus [21]): <1 | Activity (Staphylococcus aureus [24]): Active
